The values that follow come from ChEMBL document CHEMBL4342502, “Synthesis and Antichlamydial Activity of Molecules Based on Dysregulators of Cylindrical Proteases” (J Med Chem, 2020).

Activity calls are given as the source filed them. The rule behind the calls is not given here.

Common to all, as to assay type: functional, organism-based
The test system of experiment [1] is Candida albicans. The experiment in a line: Antifungal activity against Candida albicans ATCC 90028 assessed as fungal growth inhibition at 32 ug/ml measured after 16 hrs by broth microdilution method. Background: Dilution methods test growth across graded concentrations, often in twofold steps.
In experiment [2] the test system is Escherichia coli. The experiment in a line: Antibacterial activity against Escherichia coli K12 assessed as bacterial growth inhibition at 32 ug/ml measured after 16 hrs by broth microdilution method. The conditions noted are these: K-12. Put shortly: (§1)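 Broth microdilution in Mueller Hinton broth, triplicate. Direct colony suspension at 1.5 x 10^8 CFU/mL diluted to ~10^5 CFU/mL. Serial dilutions made from DMSO stocks at 1 mg/mL; vancomycin positive control, blank medium negative control. Incubated 16 h at optimum temperature. MIC is the lowest concentration without visible growth at 600 nm; mean of triplicate determinations.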

Experiment [3] deals with Klebsiella pneumoniae. The experiment in a line: Antibacterial activity against Klebsiella pneumoniae ATCC 700603 assessed as bacterial growth inhibition at 32 ug/ml measured after 16 hrs by broth microdilution method.
The test system of experiment [4] is Cryptococcus neoformans. The experiment in a line: Antifungal activity against Cryptococcus neoformans var. grubii H99 ATCC […] as fungal growth inhibition at 32 ug/ml measured after 16 hrs by broth microdilution method. As to conditions: var. grubii H99 ATCC 208821.
Experiment [5] relates to Escherichia coli. The experiment in a line: Antibacterial activity against Escherichia coli ATCC 25922 assessed as bacterial growth inhibition at 32 ug/ml measured after 16 hrs by broth microdilution method.
Experiment [6] concerns Staphylococcus aureus. The experiment in a line: Antibacterial activity against methicillin-resistant Staphylococcus aureus ATCC 43300 assessed as bacterial growth inhibition at 32 ug/ml measured after 16 hrs by broth microdilution method.
Experiment [7] has as its system Staphylococcus aureus. The experiment in a line: Antibacterial activity against Staphylococcus aureus JE2 assessed as bacterial growth inhibition at 32 ug/ml measured after 16 hrs by broth microdilution method. The method, boiled down:
as §1

The subject of experiment [8] is Chlamydia trachomatis. The experiment in a line: Anti-chlamydial activity against Chlamydia trachomatis Serovar LGV-L2 infected in Hep2 cells assessed as inhibition of chlamydial inclusion at 50 ug/ml treated at 8 hrs post infection and measured at 24 hrs post-infection by immunofluorescence assay. The method, boiled down: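 HEp-2 cells infected with C. trachomatis serovar L2. Compounds at 50 μg/mL added 8 hpi; inclusion number and size assessed by immunofluorescence at 24 hpi against untreated cells. Cell morphology and viability checked by phase-contrast microscopy.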

Experiment [9] relates to Acinetobacter baumannii. The experiment in a line: Antibacterial activity against Acinetobacter baumannii ATCC 19606 assessed as bacterial growth inhibition at 32 ug/ml measured after 16 hrs by broth microdilution method. The conditions noted are these: ATCC 19606 = CIP 70.34 = JCM 6841.
In experiment [10] the test system is Pseudomonas aeruginosa. The experiment in a line: Antibacterial activity against Pseudomonas aeruginosa ATCC 27853 assessed as bacterial growth inhibition at 32 ug/ml measured after 16 hrs by broth microdilution method.

As to `CC(C)(C(=O)NCCCc1ccccc1)S(=O)(=O)c1ccccn1`, the inhibition entry in experiment [1], in experiment [2], in experiment [3], in experiment [4], in experiment [5] and in experiment [6] was “inactive” each time. Further, the inhibition result in experiment [7], in [8], in experiment [9] and in [10] was “inactive” in each case.
As to `CC(C)(C(=O)N1CCN(c2ccccc2)CC1)S(=O)(=O)c1ccc(C(F)(F)F)cn1`, the inhibition result in experiment [1], in experiment [2], in [3], in experiment [4], in experiment [5] and in experiment [6] was “inactive” throughout. Further, the inhibition result in [7], in experiment [8], in [9] and in experiment [10] was “inactive” each time.
Regarding `CC(C)(C(=O)NCCCc1ccccc1)S(=O)(=O)c1ccc(Cl)cn1`, the inhibition result in experiment [8] was “Active”.
In the case of `CC(C)(C(=O)N1CCN(Cc2ccc(F)cc2)CC1)S(=O)(=O)c1ccc(C(F)(F)F)cn1`, the inhibition result in experiment [1], in experiment [2], in experiment [3], in [4], in [5] and in experiment [6] was “inactive” in each case. Also, the inhibition result in [7], in experiment [8], in experiment [9] and in [10] was “inactive” each time.
Consider `CC(C)(C(=O)NCCOc1ccc(Cl)cc1)S(=O)(=O)c1ccc(C(F)(F)F)cn1`, for which the inhibition entry in experiment [1], in experiment [2], in experiment [3], in experiment [4], in experiment [5] and in experiment [6] was “inactive” in each case. Besides, the inhibition entry in experiment [7], in [8], in [9] and in experiment [10] was “inactive” throughout.
Take `CC(C(=O)NCCCc1ccccc1)S(=O)(=O)c1ccc(C(F)(F)F)cn1` (configuration not stated): the inhibition result in [1], in experiment [2], in experiment [3], in experiment [4], in experiment [5] and in [6] was “inactive” in each case. The inhibition result in experiment [7], in [8], in [9] and in experiment [10] was “inactive” in each case.
As to `NCCCc1ccccc1`, the inhibition entry in experiment [1], in experiment [2], in experiment [3], in experiment [4], in experiment [5] and in experiment [6] was “inactive” in each case. Moreover, the inhibition result in experiment [7], in experiment [9] and in [10] was “inactive” in each case.
For the compound `CC(C)(C(=O)NCCSc1ccccc1)S(=O)(=O)c1ccc(C(F)(F)F)cn1`, the inhibition result in [8] was “inactive”.
Still for that read-out and setting: the value for `CC(C)(C(=O)NCCOc1ccccc1)S(=O)(=O)c1ccccc1` was “inactive”.
For `CC(C)(C(=O)NCCOc1ccc(Cl)cc1)S(=O)(=O)c1ccccc1`, the inhibition result in [1], in experiment [2], in experiment [3], in [4], in [5] and in experiment [6] was “inactive” in each case. Moreover, the inhibition entry in [7], in experiment [8], in experiment [9] and in experiment [10] was “inactive” each time.
For `Cc1ccc(C)c(N2CCN(C(=O)C(C)(C)S(=O)(=O)c3ccc(C(F)(F)F)cn3)CC2)c1`, the inhibition entry in experiment [1], in [2], in [3], in [4], in experiment [5] and in [6] was “inactive” throughout. The inhibition result in [7], in experiment [9] and in experiment [10] was “inactive” in each case. Moreover, the inhibition result in experiment [8] was “Active”.
As for `CC(C)(C(=O)NCCOc1ccccc1Cl)S(=O)(=O)c1ccc(C(F)(F)F)cc1`, the inhibition result in [1], in [2], in experiment [3], in experiment [4], in experiment [5] and in experiment [6] was “inactive” throughout. The inhibition entry in experiment [7], in [9] and in experiment [10] was “inactive” in each case. The inhibition entry in [8] is “Active”.
Turning to `CC(C)(C(=O)NCCOc1ccc(Cl)cc1)S(=O)(=O)c1ccc(C(F)(F)F)cc1`, the inhibition result in experiment [1], in experiment [2], in [3], in experiment [4], in experiment [5] and in experiment [6] was “inactive” each time. Also, the inhibition entry in experiment [7], in [8], in [9] and in experiment [10] was “inactive” throughout.
Turning to `Cc1ccccc1N1CCN(C(=O)C(C)S(=O)(=O)c2ccc(C(F)(F)F)cn2)CC1` (configuration not stated), the inhibition entry in experiment [1], in experiment [2], in experiment [3], in [4], in experiment [5] and in experiment [6] was “inactive” each time. Also, the inhibition result in [7], in [8], in experiment [9] and in [10] was “inactive” each time.
Regarding `CC(C)(C(=O)N1CCN(c2ccccn2)CC1)S(=O)(=O)c1ccc(C(F)(F)F)cn1`, the inhibition entry in experiment [1], in [2], in experiment [3], in experiment [4], in experiment [5] and in experiment [6] was “inactive” throughout. Moreover, the inhibition entry in [7], in experiment [8], in experiment [9] and in [10] was “inactive” in each case.
`COc1cccc(N2CCN(C(=O)C(C)(C)S(=O)(=O)c3ccc(C(F)(F)F)cn3)CC2)c1`: the inhibition entry in experiment [1], in [2], in [3], in experiment [4], in experiment [5] and in experiment [6] was “inactive” each time. Further, the inhibition entry in [7], in [9] and in [10] was “inactive” throughout. In addition, in experiment [8], the inhibition entry is “Active”.
In the case of `Cc1ccc(C)c(N2CCN(C(=O)C(C)S(=O)(=O)c3ccc(C(F)(F)F)cn3)CC2)c1` (configuration not stated), the inhibition entry in [1], in experiment [2], in experiment [3], in experiment [4], in experiment [5] and in experiment [6] was “inactive” in each case. Moreover, the inhibition result in experiment [7], in experiment [8], in experiment [9] and in [10] was “inactive” each time.
Regarding `CC(C(=O)N1CCN(c2ccc(Cl)c(Cl)c2)CC1)S(=O)(=O)c1ccc(C(F)(F)F)cn1` (configuration not stated), the inhibition entry in experiment [1], in [2], in [3], in experiment [4], in [5] and in [6] was “inactive” throughout. For the same compound, the inhibition entry in experiment [7], in experiment [8], in [9] and in [10] was “inactive” each time.
